Results on 16 molecules are retold here after ChEMBL document CHEMBL1151758, “Synthesis of polyfluoro ketones for selective inhibition of human phospholipase A2 enzymes” (J Med Chem, 2008).

Assay [1] has as its target T1, Phospholipase A2 group V (Homo sapiens) (UniProt P39877).
T1 sequence (whole entry): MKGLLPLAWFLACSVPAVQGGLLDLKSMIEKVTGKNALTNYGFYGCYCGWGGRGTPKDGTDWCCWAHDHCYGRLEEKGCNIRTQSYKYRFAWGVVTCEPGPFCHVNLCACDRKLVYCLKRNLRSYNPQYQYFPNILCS
The experiment in a line: Inhibition of human group 5 sPLA2 at 0.091 mol fraction by mixed micelle-based assay. In outline: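 Modified Dole assay. Inhibitor present at 0.091 mole fraction of the total substrate interface; percent inhibition recorded.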

In assay [2] the target is T2, 85/88 kDa calcium-independent phospholipase A2 (Homo sapiens) (UniProt O60733).
T2 sequence (whole entry): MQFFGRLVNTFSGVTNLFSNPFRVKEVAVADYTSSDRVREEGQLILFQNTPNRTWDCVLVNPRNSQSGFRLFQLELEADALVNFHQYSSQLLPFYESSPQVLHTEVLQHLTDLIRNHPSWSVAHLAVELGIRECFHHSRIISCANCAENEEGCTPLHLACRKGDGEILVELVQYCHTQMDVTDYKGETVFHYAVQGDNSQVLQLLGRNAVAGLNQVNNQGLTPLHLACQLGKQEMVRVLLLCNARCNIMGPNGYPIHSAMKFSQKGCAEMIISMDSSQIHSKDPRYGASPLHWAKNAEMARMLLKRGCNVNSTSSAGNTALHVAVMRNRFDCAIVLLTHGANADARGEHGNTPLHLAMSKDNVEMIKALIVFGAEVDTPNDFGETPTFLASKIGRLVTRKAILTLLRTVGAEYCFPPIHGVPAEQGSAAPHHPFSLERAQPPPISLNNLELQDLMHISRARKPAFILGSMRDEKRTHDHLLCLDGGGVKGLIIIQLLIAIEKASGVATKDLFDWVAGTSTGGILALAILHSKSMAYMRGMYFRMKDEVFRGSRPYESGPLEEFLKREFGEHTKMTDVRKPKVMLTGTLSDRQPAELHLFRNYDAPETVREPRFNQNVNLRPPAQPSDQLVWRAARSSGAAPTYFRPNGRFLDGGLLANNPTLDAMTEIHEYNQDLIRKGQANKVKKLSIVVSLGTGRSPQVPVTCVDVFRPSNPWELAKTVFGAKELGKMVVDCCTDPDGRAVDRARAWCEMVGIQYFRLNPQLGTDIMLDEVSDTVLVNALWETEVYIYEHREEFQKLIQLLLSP
The experiment in a line: Inhibition of human group 6A iPLA2 by mixed micelle-based assay. The gist of the method:
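Modified Dole assay. Buffer: 200 mM HEPES pH 7.0, 1 mM ATP, 2 mM DTT, 0.1 mg/ml BSA. XI(50) is the inhibitor mole fraction in the total interface causing 50% inhibition. It was estimated for compounds exceeding 90% inhibition at 0.091 mole fraction.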

Assay [3] has as its target T3, Cytosolic phospholipase A2 (Homo sapiens) (UniProt P47712).
T3 sequence (whole entry): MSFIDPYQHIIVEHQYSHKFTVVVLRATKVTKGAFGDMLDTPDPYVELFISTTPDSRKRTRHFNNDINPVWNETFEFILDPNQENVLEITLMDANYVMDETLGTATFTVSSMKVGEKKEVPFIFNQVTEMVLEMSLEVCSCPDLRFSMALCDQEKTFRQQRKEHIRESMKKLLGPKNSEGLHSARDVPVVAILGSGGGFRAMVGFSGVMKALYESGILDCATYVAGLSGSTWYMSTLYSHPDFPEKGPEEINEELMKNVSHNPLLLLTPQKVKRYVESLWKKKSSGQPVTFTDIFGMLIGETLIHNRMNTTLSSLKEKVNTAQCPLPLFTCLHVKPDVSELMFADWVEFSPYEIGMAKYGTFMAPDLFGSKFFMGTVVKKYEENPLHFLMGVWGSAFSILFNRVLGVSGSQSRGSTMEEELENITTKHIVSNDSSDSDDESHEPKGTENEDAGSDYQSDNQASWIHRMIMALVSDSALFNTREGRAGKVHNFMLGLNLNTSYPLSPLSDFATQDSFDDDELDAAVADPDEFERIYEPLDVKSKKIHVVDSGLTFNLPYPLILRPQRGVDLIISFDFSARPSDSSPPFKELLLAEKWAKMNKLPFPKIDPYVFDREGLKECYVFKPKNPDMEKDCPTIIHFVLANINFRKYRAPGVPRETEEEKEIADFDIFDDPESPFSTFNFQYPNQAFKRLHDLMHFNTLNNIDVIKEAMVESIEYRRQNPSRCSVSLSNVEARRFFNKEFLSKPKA
Kind of assay: Inhibition of human group 4A cPLA2 at 0.091 mol fraction by mixed micelle-based assay. In outline: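 Modified Dole assay, radiolabel release. Buffer: 100 mM HEPES pH 7.5, 90 μM CaCl2, 2 mM DTT, 0.1 mg/ml BSA. Percent inhibition measured with inhibitor at 0.091 mole fraction of the total substrate interface.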

The target of assay [4] is T2, 85/88 kDa calcium-independent phospholipase A2 (Homo sapiens). Kind of assay: Inhibition of human group 6A iPLA2 at 0.091 mol fraction by mixed micelle-based assay. The gist of the method:
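Modified Dole assay. Buffer: 200 mM HEPES pH 7.0, 1 mM ATP, 2 mM DTT, 0.1 mg/ml BSA. Percent inhibition read with inhibitor at 0.091 mole fraction of the total substrate interface.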

Assay [5] deals with T3, Cytosolic phospholipase A2 (Homo sapiens). The experiment in a line: Inhibition of human group 4A cPLA2 by mixed micelle-based assay. The gist of the method:
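Buffer: 100 mM HEPES pH 7.5, 90 μM CaCl2, 2 mM DTT, 0.1 mg/ml BSA. XI(50) is the inhibitor mole fraction in the total substrate interface that gives 50% inhibition. It was estimated for compounds giving >90% inhibition at 0.091 mole fraction.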

For assay [6], the target named is T1, Phospholipase A2 group V (Homo sapiens). Kind of assay: Inhibition of human group 5 sPLA2 by mixed micelle-based assay. The gist of the method: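 Modified Dole assay. XI(50) is the inhibitor mole fraction of the total interface that halves activity. It was estimated only where inhibition at 0.091 mole fraction exceeded 90%.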

`O=C(CCCCc1ccccc1)C(F)(F)F`: the inhibition in assay [1] is less than 25%; in assay [3] it was 38%; in assay [4], 96%. Besides, the XI50 in assay [2] came to 0.0096.

Consider `OC(O)(C(F)(F)F)C(F)(F)CCCc1ccccc1`, for which the inhibition in assay [1] is 59%; in assay [3], 27%; in assay [4], 49%.

In the case of `O=C(CCCCCc1ccccc1)C(F)(F)C(F)(F)F`, the inhibition in assay [1] is 46%; in assay [3], 56%; in assay [4], 98%. Besides, the XI50 in assay [2] stood at 0.0065.

Take `CCCCCCOc1ccc(CCC(=O)C(F)(F)C(F)(F)F)cc1`: the inhibition in assay [1] was 86%; in assay [3], 73%; in assay [4] it was 95%. Also, the XI50 in assay [2] turned out to be 0.0075.

Take `CCCCCCCCCCOc1ccc(CCCCC(=O)C(F)(F)F)cc1`: the values for the inhibition in assay [1], in assay [3] and in assay [4] were 84%, 95% and 94%, respectively. Further, the XI50 in assay [2] amounted to 0.0166; in assay [5], 0.0116.

For the molecule `CCCCCCCCCCCCCCCC(=O)C(F)(F)C(F)(F)F`, the results for the inhibition in assay [1], in assay [3] and in assay [4] were 43%, less than 25% and 50%, respectively.

Take `CCCCCCCCCCCCCCCC(=O)C(F)(F)F`: the inhibition came out at 79% in assay [1], 96% in assay [3] and 92% in assay [4]. Further, the XI50 in assay [2] was determined as 0.0195; in assay [5], 0.0223.

In the case of `O=C(CCCCCc1ccccc1)C(F)(F)F`, the inhibition in assay [1] came out at 48%; in assay [3] it was 62%; in assay [4], 96%. Also, the XI50 in assay [2] is 0.0025.

As for `CCCCCCCCCCOc1ccc(CCC(=O)C(F)(F)F)cc1`, the inhibition was determined as 80% in assay [1], 96% in assay [3] and 94% in assay [4]. Also, the XI50 in assay [2] was 0.0208; in assay [5], 0.0156.

For the molecule `CCCCCCCCCCCCCCC(F)C(=O)C(F)(F)F` (stereo not drawn), the inhibition in assay [1] was determined as 86%; in assay [3] it was 94%; in assay [4] it was 93%. Further, the XI50 in assay [2] was 0.0011; in assay [6], 0.0236; in assay [5], 0.0167.

Regarding `O=C(CCCCCCc1ccccc1)C(F)(F)F`, the inhibition was 53% in assay [1], 68% in assay [3] and 99% in assay [4]. Besides, the XI50 in assay [2] stood at 0.0018.

As for `O=C(CCCCCCc1ccccc1)C(F)(F)C(F)(F)F`, the inhibition came to 75% in assay [1], 65% in assay [3] and 98% in assay [4]. For the same molecule, the XI50 in assay [2] worked out at 0.0065.

On to `CCCCCCOc1ccc(CCCCC(=O)C(F)(F)F)cc1`, for which the results for the inhibition in assay [1], in assay [3] and in assay [4] were 86%, 92% and 91%, respectively. Moreover, the XI50 in assay [2] is 0.0169; in assay [5], 0.0098.

With `O=C(CCc1ccc(OCc2ccccc2)cc1)C(F)(F)F`, the figures for the inhibition in assay [1], in assay [3] and in assay [4] were 49%, 88% and 71%, respectively.

Consider `O=C(CCCCc1ccccc1)C(F)(F)C(F)(F)F`, for which the values for the inhibition in assay [1], in assay [3] and in assay [4] were 28%, less than 25% and 98%, respectively. Further, in assay [2], the XI50 was determined as 0.0073.

Turning to `CCCCCCOc1ccc(CCC(=O)C(F)(F)F)cc1`, the inhibition in assay [1] stood at 82%; in assay [3], 91%; in assay [4] it was 85%. In addition, the figures for the XI50 in assay [2] and in assay [5] were 0.0328 and 0.0199, respectively.

What is called inhibition is the percentage by which the read-out fell short of the control.
